According to ChEMBL document CHEMBL1142242, “Indanylacetic acid derivatives carrying 4-thiazolyl-phenoxy tail groups, a new class of potent PPAR alpha/gamma/delta pan agonists: synthesis, structure-activity relationship, and in vivo efficacy” (J Med Chem, 2007):

Experiments:
[1] = molecular target: T1, Peroxisome proliferator-activated receptor alpha (Homo sapiens, UniProt Q07869); experiment: Agonist activity at human PPAR alpha by FRET assay; format: functional
T1 sequence (Q07869 whole entry): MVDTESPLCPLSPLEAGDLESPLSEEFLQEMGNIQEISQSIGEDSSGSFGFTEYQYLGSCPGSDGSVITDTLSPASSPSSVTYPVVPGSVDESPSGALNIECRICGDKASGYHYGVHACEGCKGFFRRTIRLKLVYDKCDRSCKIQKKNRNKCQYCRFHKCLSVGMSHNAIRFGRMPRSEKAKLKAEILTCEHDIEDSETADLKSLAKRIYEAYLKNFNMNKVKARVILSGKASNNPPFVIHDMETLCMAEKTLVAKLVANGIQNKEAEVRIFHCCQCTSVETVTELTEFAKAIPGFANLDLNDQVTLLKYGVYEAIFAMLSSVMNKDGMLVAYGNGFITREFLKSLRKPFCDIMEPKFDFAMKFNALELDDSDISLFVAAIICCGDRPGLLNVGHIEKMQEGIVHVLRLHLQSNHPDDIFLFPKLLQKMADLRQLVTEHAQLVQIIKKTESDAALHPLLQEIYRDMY
Method in brief: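 Human PPARα ligand binding domain (GST-tagged) association with biotin-labeled co-activator CBP; Eu-labeled anti-GST antibody and streptavidin-APC; incubated 2 h at rt in buffer with or without compound; fluorescence read at 615 or 655 nm emission, 340 nm excitation.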

[2] = molecular target: T2, Peroxisome proliferator-activated receptor delta (Homo sapiens, UniProt Q03181); experiment: Agonist activity at human PPAR delta by FRET assay; format: functional
T2 sequence (Q03181 whole entry): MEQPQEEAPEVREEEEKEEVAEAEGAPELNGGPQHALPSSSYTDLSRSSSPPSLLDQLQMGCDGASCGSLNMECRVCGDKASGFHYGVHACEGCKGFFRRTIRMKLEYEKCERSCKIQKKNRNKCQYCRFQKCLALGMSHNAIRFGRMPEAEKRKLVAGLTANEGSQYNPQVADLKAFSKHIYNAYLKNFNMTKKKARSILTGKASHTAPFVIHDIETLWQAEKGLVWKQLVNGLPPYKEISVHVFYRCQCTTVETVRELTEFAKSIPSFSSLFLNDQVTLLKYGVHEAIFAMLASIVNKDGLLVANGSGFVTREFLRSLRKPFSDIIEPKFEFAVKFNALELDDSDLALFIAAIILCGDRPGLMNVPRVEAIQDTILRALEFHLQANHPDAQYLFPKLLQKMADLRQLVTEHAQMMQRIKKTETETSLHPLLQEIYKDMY

[3] = molecular target: T3, Peroxisome proliferator-activated receptor gamma (Mus musculus, UniProt P37238); experiment: Agonist activity at PPAR gamma in mouse 3T3L1 cells assessed as increase in insulin receptor by IRBA; format: functional, cell-based, 3T3-L1
T3 sequence (P37238 whole entry): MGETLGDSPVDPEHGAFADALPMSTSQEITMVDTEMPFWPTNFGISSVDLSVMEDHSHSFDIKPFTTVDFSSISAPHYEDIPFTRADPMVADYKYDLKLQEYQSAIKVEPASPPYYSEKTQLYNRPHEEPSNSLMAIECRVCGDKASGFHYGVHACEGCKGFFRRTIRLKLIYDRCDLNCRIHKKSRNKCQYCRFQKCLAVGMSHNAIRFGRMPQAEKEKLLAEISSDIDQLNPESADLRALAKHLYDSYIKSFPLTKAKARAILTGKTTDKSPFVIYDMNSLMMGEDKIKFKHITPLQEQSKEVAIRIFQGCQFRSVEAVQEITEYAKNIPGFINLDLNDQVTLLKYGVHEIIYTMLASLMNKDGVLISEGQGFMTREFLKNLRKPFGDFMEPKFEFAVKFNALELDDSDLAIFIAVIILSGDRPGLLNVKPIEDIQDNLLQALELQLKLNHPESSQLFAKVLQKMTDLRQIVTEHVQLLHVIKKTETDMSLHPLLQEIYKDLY

[4] = molecular target: Cytochrome P450 1A2 (Homo sapiens, UniProt P05177); experiment: Inhibition of CYP1A2; format: ADME
Method in brief: (§1)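 Enzyme assays per CYP isoform (1A2, 2C8, 2D6, 3A4), with turnover of an appropriate fluorescent substrate as read-out; IC₅₀ reported.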

[5] = molecular target: Peroxisome proliferator-activated receptor delta (Mus musculus, UniProt P35396); experiment: Agonist activity at mouse PPAR delta
[6] = Aqueous solubility at pH 6.8; format: physicochemical
[7] = Cmax in mouse at 10 mg/kg, po; format: ADME, organism-based; parameters: dose 10 mg/kg, route oral; settings: in vivo
Method in brief: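 Mice dosed orally in 0.5% methylcellulose vehicle; plasma Cmax reported.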

[8] = molecular target: T2, Peroxisome proliferator-activated receptor delta; experiment: Agonist activity at human PPAR delta expressed in CV1 cells by GAL4 transactivation assay
[9] = molecular target: Cytochrome P450 2C8 (Homo sapiens, UniProt P10632); experiment: Inhibition of CYP2C8; format: ADME; method in brief: as §1
[10] = molecular target: Cytochrome P450 2C9 (Homo sapiens, UniProt P11712); experiment: Inhibition of CYP2C9; format: ADME
[11] = molecular target: Cytochrome P450 2D6 (Homo sapiens, UniProt P10635); experiment: Inhibition of CYP2D6; format: ADME; method in brief: as §1
[12] = molecular target: Cytochrome P450 3A4 (Homo sapiens, UniProt P08684); experiment: Inhibition of CYP3A4; format: ADME; method in brief: as §1
[13] = molecular target: Androgen receptor (Homo sapiens, UniProt P10275); experiment: Displacement of [3H]dihydrotestosterone from human recombinant androgen receptor expressed in SF9 baculovirus cells
[14] = molecular target: Estrogen receptor (Mus musculus, UniProt O08537+P19785); experiment: Displacement of [3H]O-estradiol from ER in Swiss mouse uteri; format: protein assay
[15] = molecular target: Glucocorticoid receptor (Homo sapiens, UniProt P04150); experiment: Displacement of [H]dexamethaxone from glucocorticoid receptor in HUH cells; format: cell-based
[16] = molecular target: Progesterone receptor (Homo sapiens, UniProt P06401); experiment: Displacement of [3H]progesterone from progesterone receptor in T47D cells; format: cell-based
Method in brief: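 Cytosol from T47D cells incubated overnight at 4 °C with ³H-progesterone at 10 nM final, with or without compound. DMSO defined total binding and 1 µM unlabelled progesterone defined nonspecific binding. Bound and free ligand were separated on a spin plate, and the flow-through was counted by scintillation.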

[17] = molecular target: T4, Peroxisome proliferator-activated receptor alpha (Homo sapiens) (UniProt Q07869); experiment: (§2) Agonist activity at human PPAR alpha expressed in CV1 cells by GAL4 transactivation assay; format: functional, cell-based; settings: CV-1
T4 sequence (whole entry): T1 sequence (Q07869 whole entry)
Method in brief: (§3)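 CV-1 cells plated, grown overnight at 37 °C in 5% CO₂, then transfected with GAL4-fused human PPARα ligand binding domain, pFR-LUC and pRL-SV40 reporter DNAs by lipofection. After a further overnight incubation, cells were exposed to compound or vehicle overnight. Activity was read as dual-luciferase reporter signal.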

[18] = molecular target: T1, Peroxisome proliferator-activated receptor alpha; experiment: as §2; format: functional, cell-based, CV-1; method in brief: as §3
[19] = molecular target: T5, Peroxisome proliferator-activated receptor alpha (Mus musculus) (UniProt P23204); experiment: (§4) Agonist activity at mouse PPAR alpha; format: functional
T5 sequence (whole entry): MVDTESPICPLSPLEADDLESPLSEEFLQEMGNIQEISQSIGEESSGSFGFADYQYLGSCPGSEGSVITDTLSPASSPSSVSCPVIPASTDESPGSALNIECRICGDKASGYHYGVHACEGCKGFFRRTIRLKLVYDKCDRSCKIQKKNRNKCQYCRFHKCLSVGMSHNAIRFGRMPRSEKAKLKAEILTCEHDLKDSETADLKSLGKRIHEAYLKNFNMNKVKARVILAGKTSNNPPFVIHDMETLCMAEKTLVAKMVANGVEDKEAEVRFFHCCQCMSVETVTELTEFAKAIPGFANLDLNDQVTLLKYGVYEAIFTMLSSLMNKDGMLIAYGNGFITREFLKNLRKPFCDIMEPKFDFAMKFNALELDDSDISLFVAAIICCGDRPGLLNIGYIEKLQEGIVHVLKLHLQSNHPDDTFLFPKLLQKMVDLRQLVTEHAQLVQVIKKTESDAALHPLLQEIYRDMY

[20] = molecular target: Peroxisome proliferator-activated receptor alpha (Mus musculus, UniProt P23204); experiment: as §4; format: functional
[21] = molecular target: PPAR gamma (Homo sapiens); experiment: Agonist activity at human PPAR gamma expressed in human preadipocytes assessed as increase in insulin receptor by IRBA

Sequence of Cytochrome P450 2C9 (P11712 whole entry): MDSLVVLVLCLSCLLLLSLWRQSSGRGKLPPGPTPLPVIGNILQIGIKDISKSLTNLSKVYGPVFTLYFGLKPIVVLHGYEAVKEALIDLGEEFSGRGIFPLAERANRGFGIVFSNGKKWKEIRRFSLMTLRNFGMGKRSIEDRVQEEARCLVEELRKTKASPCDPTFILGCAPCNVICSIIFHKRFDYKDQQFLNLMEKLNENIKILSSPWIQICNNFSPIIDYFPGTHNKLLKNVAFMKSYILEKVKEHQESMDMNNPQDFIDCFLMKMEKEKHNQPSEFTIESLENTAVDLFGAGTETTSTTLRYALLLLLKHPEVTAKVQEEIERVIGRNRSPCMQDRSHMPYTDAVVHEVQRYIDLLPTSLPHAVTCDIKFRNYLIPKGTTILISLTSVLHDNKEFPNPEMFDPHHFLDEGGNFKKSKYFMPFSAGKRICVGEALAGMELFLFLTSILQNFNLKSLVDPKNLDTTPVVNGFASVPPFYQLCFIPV
Sequence of Cytochrome P450 2C8 (P10632 whole entry): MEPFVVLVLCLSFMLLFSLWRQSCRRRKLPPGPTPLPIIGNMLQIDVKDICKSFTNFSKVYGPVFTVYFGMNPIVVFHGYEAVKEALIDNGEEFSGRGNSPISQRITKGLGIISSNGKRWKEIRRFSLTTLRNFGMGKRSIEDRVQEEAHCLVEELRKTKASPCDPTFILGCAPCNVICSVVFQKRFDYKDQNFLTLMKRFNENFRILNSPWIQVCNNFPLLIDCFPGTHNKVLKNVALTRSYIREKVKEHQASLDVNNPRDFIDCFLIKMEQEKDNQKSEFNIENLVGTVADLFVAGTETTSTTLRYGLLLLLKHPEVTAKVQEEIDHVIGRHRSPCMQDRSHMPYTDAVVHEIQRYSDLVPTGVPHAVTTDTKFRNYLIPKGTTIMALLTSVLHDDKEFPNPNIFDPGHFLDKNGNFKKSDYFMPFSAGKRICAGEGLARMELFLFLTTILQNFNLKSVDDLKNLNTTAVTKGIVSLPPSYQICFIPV
Sequence of Cytochrome P450 2D6 (P10635 whole entry): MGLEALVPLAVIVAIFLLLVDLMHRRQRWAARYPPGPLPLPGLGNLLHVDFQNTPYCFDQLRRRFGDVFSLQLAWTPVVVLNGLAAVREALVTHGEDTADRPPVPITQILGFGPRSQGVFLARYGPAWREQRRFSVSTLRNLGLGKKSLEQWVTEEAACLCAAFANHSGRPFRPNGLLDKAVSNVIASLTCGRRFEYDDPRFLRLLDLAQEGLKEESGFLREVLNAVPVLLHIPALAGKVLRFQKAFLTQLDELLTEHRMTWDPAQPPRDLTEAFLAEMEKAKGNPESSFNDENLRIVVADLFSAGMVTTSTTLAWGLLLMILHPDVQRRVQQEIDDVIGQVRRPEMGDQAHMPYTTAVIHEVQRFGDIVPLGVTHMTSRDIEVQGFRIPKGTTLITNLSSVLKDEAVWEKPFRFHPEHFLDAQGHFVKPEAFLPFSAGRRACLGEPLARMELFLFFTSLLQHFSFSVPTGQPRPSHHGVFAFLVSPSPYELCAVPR
Sequence of Androgen receptor (P10275 whole entry): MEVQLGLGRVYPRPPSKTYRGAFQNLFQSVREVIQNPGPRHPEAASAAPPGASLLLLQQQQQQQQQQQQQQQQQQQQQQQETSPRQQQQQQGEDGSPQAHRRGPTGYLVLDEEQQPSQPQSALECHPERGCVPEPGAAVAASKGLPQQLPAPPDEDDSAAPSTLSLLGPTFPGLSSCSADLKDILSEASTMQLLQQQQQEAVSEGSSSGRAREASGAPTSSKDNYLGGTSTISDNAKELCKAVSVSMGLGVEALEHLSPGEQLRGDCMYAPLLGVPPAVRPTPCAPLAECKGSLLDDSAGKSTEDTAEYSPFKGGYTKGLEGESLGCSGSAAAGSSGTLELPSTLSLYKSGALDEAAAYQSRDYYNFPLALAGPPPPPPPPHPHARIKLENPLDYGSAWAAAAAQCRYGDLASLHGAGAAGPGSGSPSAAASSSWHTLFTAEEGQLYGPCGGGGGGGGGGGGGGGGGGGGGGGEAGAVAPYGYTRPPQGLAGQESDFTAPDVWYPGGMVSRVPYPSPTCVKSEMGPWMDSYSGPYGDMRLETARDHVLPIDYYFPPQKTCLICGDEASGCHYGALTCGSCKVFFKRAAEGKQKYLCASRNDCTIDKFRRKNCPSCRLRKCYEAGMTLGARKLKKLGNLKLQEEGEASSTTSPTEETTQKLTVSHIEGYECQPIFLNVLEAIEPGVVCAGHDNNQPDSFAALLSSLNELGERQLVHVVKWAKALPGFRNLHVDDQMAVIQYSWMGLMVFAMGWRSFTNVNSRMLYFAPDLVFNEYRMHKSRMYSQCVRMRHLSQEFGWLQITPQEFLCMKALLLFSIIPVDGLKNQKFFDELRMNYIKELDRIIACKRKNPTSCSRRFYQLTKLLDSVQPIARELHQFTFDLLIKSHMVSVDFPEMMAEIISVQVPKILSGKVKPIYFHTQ
Sequence of Cytochrome P450 3A4 (P08684 whole entry): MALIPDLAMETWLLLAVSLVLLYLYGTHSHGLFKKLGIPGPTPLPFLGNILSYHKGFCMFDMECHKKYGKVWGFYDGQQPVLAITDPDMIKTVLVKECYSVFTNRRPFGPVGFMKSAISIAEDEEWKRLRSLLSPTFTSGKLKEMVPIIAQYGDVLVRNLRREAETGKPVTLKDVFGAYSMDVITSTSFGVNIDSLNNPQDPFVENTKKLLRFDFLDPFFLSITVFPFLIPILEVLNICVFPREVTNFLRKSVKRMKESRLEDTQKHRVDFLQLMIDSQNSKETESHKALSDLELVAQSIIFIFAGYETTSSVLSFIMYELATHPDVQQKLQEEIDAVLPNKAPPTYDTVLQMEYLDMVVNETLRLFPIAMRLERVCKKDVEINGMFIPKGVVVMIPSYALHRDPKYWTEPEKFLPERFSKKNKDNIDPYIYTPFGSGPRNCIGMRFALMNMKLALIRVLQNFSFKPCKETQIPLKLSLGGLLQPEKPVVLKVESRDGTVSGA
Sequence of Glucocorticoid receptor (P04150 whole entry): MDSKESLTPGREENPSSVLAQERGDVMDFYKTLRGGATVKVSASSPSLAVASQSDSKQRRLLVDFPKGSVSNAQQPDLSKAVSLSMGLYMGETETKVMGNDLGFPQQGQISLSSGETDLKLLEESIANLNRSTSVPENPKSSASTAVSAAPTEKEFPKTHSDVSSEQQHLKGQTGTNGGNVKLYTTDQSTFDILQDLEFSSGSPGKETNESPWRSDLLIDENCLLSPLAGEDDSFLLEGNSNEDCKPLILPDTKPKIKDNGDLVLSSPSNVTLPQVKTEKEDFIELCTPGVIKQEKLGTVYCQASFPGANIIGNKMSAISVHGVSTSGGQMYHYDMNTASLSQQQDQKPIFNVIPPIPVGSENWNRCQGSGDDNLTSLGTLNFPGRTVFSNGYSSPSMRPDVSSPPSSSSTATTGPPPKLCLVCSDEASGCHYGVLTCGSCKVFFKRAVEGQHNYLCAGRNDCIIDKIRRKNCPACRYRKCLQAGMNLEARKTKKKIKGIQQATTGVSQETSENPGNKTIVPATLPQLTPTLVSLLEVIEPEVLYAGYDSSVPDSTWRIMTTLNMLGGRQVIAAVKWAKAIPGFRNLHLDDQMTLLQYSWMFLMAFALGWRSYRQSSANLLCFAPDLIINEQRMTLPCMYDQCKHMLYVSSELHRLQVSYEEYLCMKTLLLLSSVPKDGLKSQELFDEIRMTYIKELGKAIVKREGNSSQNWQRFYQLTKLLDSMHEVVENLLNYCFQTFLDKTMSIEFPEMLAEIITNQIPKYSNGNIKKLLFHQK
Sequence of Cytochrome P450 1A2 (P05177 whole entry, canonical isoform): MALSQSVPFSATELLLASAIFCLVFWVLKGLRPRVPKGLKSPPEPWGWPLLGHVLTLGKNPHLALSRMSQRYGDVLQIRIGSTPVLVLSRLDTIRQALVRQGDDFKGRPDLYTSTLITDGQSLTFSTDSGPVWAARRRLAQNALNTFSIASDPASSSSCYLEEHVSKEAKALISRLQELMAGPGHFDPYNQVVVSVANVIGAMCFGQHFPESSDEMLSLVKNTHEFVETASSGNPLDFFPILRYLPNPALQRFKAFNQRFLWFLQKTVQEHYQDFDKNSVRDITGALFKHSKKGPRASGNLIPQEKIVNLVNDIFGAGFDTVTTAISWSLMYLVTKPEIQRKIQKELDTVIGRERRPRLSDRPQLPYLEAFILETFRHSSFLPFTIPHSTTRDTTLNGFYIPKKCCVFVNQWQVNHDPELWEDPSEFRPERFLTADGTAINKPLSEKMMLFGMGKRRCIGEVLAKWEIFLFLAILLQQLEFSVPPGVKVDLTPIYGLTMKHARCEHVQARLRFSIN
Sequence of Peroxisome proliferator-activated receptor delta (Mus musculus, UniProt P35396) (P35396 whole entry): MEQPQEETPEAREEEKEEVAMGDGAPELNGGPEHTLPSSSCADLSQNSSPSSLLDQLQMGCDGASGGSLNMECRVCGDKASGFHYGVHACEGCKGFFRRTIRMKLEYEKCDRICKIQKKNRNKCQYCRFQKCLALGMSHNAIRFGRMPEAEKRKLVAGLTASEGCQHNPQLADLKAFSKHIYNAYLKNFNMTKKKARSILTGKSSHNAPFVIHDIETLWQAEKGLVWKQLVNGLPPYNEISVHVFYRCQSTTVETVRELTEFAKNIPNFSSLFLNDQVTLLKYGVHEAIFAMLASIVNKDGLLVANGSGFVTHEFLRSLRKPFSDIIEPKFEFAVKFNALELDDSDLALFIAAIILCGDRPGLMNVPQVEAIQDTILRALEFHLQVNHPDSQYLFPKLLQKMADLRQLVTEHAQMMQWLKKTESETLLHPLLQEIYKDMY

Structure (SMILES) | EC50 [1] [µM] | EC50 [2] [µM] | EC50 [3] [µM] | other results
CCCc1cc(-c2nc(C(F)(F)F)cs2)ccc1OCCCOc1ccc2c(c1)CC[C@H]2CC(=O)O | 0.197 | 0.0033 | 0.055 | –
O=C(O)C[C@@H]1CCc2cc(OCCCOc3ccc4c(c3)ONC4(O)C(F)(F)F)ccc21 (some centres undefined) | > 10 | 0.067 | 5 | –
CCc1ccc(OCCCOc2ccc3c(c2)CC[C@H]3CC(=O)O)cc1 | 1.98 | 0.0089 | 6.2 | –
Cc1ccc(OCCCOc2ccc3c(c2)CC[C@H]3CC(=O)O)cc1C | > 10 | 0.067 | > 10 | –
Cc1ccc(OCCCOc2ccc3c(c2)CC[C@H]3CC(=O)O)c(C)c1 | 9.36 | 0.0046 | 2.18 | –
CCCc1cc(-c2nc3c(s2)CCCC3)ccc1OCCCOc1ccc2c(c1)CC[C@H]2CC(=O)O | 0.043 | 0.0019 | 0.012 | IC50 [4]: > 10 µM; EC50 [5]: 0.0086 µM; solubility [6]: < 5 µM; Cmax [7]: 5.1 µM; EC50 [8]: 0.0026 µM; IC50 [9]: > 10 µM; IC50 [10]: > 10 µM; IC50 [11]: > 10 µM; IC50 [12]: > 10 µM; EC50 [13]: > 10 µM; EC50 [14]: > 10 µM; EC50 [15]: > 10 µM; EC50 [16]: > 10 µM; Activity [17]: 100%; EC50 [18]: 0.005 µM; Activity [19]: 79%; EC50 [20]: 7.7 µM; EC50 [21]: 0.081 µM
O=C(O)C[C@@H]1CCc2cc(OCCCOc3ccc(OC(F)(F)F)cc3)ccc21 | 6.8 | 0.013 | 1.02 | –
